Assay results published in article PMC8214312 (Journal of medicinal chemistry, 2021).
“And” between values parts separate entries of the source, which are not always exact repeats. Identical values can stand only once.

Experiments:
FAP = conditions: read-out: IC50 FAP; cited from earlier work
[1] = tested on: FAP-positive cell lines (U87, NCIH228, and SKMEL24); conditions: inhibitor 10^-10 to 10^-4 M, then 25 nM QCP01 for 1 h at 37 °C
[2] = tested on: U87 and PC3 tumor xenografts; assay: NIRF imaging of QCP01 in tumor-bearing mice; format: in vivo, NOD/SCID mice
[3] = tested on: FAP-negative cell lines (PC3, NCIH226, and HCT116); assay: In vitro fluorescence binding of QCP01 to FAP-negative cell lines; format: cell-based, human; conditions: any of the concentrations tested (50-0.78 nM)
[4] = tested on: FAP-positive cell lines (NCIH2228, U87, and SKMEL24); assay: In vitro fluorescence binding of QCP01 to FAP-positive cell lines; format: cell-based, human; conditions: 1 h incubation, range 50-0.78 nM
[5] = tested on: U87 and PC3 tumor xenografts; assay: SPECT-CT imaging of [111In]QCP02 in tumor-bearing mice; format: in vivo, NOD/SCID mice
FAP-negative PC3 cells = assay: Cellular uptake of [111In]QCP02 in PC3 cells; format: cell-based, human; conditions: 0.037 MBq, 30 min at 37 °C
[6] = tested on: FAP-negative PC3 xenograft; assay: Ex vivo biodistribution of [111In]QCP02, PC3 xenograft; design: species or system NOD/SCID mice
Summary of the method: (§1)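 Male NOD/SCID mice (6–8 weeks) carried subcutaneous xenografts of 1 million U87 cells (left upper flank) and PC3 cells (right upper flank) in HBSS, used at 100–300 mm3. Radioligand was given as 0.37 MBq in 200 μL saline (<10% ethanol) via the tail vein. Groups (n = 4) were killed by CO2 at 5 min, 30 min, 1, 3, 6, 10 and 28 h. Weighed tissues were gamma-counted, decay-corrected against a standard dilution of the dose, and expressed as %ID/g.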

FAP-positive U87 cells = assay: Cellular uptake of [111In]QCP02 in U87 cells; format: cell-based, human; conditions: 0.037 MBq, 30 min at 37 °C
[7] = tested on: FAP-positive U87 xenograft; assay: Ex vivo biodistribution of [111In]QCP02, U87 xenograft; design: species or system NOD/SCID mice
Summary of the method: as §1

DPP-IV = conditions: read-out: IC50 DPP-IV; cited from earlier work
[8] = 1 h post injection, 0.37 MBq via tail vein

N[C@@H](CC(=O)N1CCn2c(nnc2C(F)(F)F)C1)Cc1cc(F)c(F)cc1F [sitagliptin]
IC50 (FAP): > 100000 nM | effect of pretreatment on QCP01 binding (fluorescence signal) [1]: not inhibited

CC1(C)C(/C=C/C2=C(Oc3ccc(S(=O)(=O)O)cc3)C(=C/C=C3/N(CCCCS(=O)(=O)O)c4ccc(S(=O)(=O)O)cc4C3(C)C)/CCC2)=[N+](CCCCCC(=O)NCCCOc2ccc3nccc(C(=O)NCC(=O)N4CCC[C@H]4C#N)c3c2)c2ccc(S(=O)(=O)[O-])cc21 [QCP01]
NIRF uptake in normal tissues ([2]; 5 nmol QCP01 via tail vein, 30 min after injection): mild degree (moderate in the kidney) | NIRF uptake in PC3 tumors ([2]; 5 nmol QCP01 via tail vein, 30 min until 5 h, washout at 24 h): mild uptake | NIRF uptake in U87 xenografts over time ([2]; 5 nmol QCP01 via tail vein, imaging 0.5-48 h): persisted up to 5 h after injection, with washout after 24 h | ex vivo NIRF uptake of excised U87 tumor versus PC3 tumor ([2]; 5, 24, and 48 h after injection): higher QCP01 uptake than the PC3 tumor | binding in FAP-negative cell lines [3]: no specific binding | concentration at which binding was saturated [4]: 50 nM | lowest concentration at which QCP01 binding was observed [4]: 1.56 nM

N#C[C@@H]1CCCN1C(=O)CNC(=O)c1ccnc2ccc(OCCCNC(=O)CCC(C(=O)O)N3CCN(CC(=O)[O-])CCN(CC(=O)[O-])CCN(CC(=O)[O-])CC3)cc12.[111In+3] (stereo partly drawn) [[^111In]QCP02, [^111In]2,2′,2″-(10-(1-Carboxy-4-((3-((4-((2-((S)-2-cyanopyrrolidin-1-yl)-2-oxoethyl)carbamoyl)quinolin-6-yl)oxy)propyl)amino)-4-oxobutyl)-1,4,7,10-tetraazacyclododecane-1,4,7-triyl)triacetate]
retention of uptake in U87 xenografts on SPECT-CT ([5]; 7.4 MBq via tail vein, uptake seen as early as 1 h post injection): up to 10 h | uptake in PC3 xenografts on SPECT-CT ([5]; all imaging time points (1, 3, 6, 10, 28 h)): low uptake | binding of the incubated dose (FAP-negative PC3 cells): 0.01% | uptake in PC3 xenograft [6, 8]: 4.12 ± 0.36 % ID/g | uptake in PC3 tumor ([6]; all time points): less than 5 % ID/g | binding of the incubated dose (FAP-positive U87 cells): over 30% | uptake in U87 tumor ([7]; 5 min post injection): over 10 % ID/g | uptake in U87 tumor (peak) ([7]; 30 min post injection): 18.2 % ID/g and 18.16 ± 11.67 % ID/g | uptake in U87 xenograft [7, 8]: 16.09 ± 4.17 % ID/g | uptake in U87 xenografts, blocked ([7]; 6 h post injection, co-injection of non-radioactive QCP02 (50 μg per mouse)): 0.55 ± 0.23 % ID/g | uptake in U87 xenograft relative to PC3 xenograft ([7]; all time points): 3–4 fold | time by which washout of radiotracer in U87 tumors was observed ([7]; post injection): ≤ 28 h

CC(C)[C@H](N)C(=O)N1CCC[C@H]1B(O)O [Val-boroPro]
IC50 (DPP-IV): 22 ± 1 nM
